Calls of active or inactive are those of the source. The calls are words filed in the database; no cut-off is given here.
What was measured:
Rattus norvegicus [1] = assay: Antihypertensive activity in spontaneously hypertensive rat assessed as mean heart rate at 30 mg/kg, po followed by second dosing at 24 hrs measured after 28 hrs by tail cuff method relative to vehicle-treated control; type: functional
Outline: (§1)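 Heart rate by biotachometer in the SHR dose-response protocol: five rats per dose, oral doses of 100, 30, 10 and 3 mg/kg in 0.25% methylcellulose, second dose right after the 24-h reading. Mean heart rate recorded predose and at 4, 24, 28 and 48 h.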

Rattus norvegicus [2] = assay: Antihypertensive activity in spontaneously hypertensive rat assessed as mean heart rate at 3 mg/kg, po after 24 hrs by tail cuff method relative to vehicle-treated control; type: functional; outline: as §1
Rattus norvegicus [3] = assay: Antihypertensive activity in spontaneously hypertensive rat assessed as drop in mean systolic blood pressure at 30 mg/kg, po followed by second dosing at 24 hrs measured after 28 hrs by tail cuff method relative to vehicle-treated control; type: functional, Artery
Outline: (§2)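 Dose-response run of the primary SHR protocol: rats aged 12–16 weeks, systolic BP of 170 mmHg or greater, five per dose. Oral doses of 100, 30, 10 and 3 mg/kg in 0.25% methylcellulose, redosed immediately after the 24-h reading. Tail-cuff systolic BP read predose and at 4, 24, 28 and 48 h. Mean drop from predose; Student's t test, p < 0.05.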

Rattus norvegicus [4] = assay: Antihypertensive activity in spontaneously hypertensive rat assessed as drop in mean systolic blood pressure at 100 mg/kg, po followed by second dosing at 24 hrs measured after 28 hrs by tail cuff method relative to vehicle-treated control; type: functional, Artery
Rattus norvegicus [5] = assay: Antihypertensive activity in spontaneously hypertensive rat assessed as drop in mean systolic blood pressure at 30 mg/kg, po after 4 hrs by tail cuff method relative to vehicle-treated control; type: functional, Artery; outline: as §2
Rattus norvegicus [6] = assay: Antihypertensive activity in spontaneously hypertensive rat assessed as mean heart rate at 100 mg/kg, po after 4 hrs by tail cuff method relative to vehicle-treated control; type: functional; outline: as §1
Rattus norvegicus [7] = assay: Antihypertensive activity in spontaneously hypertensive rat assessed as mean heart rate at 10 mg/kg, po followed by second dosing at 24 hrs measured after 48 hrs by tail cuff method relative to vehicle-treated control; type: functional; outline: as §1
Rattus norvegicus [8] = assay: Antihypertensive activity in spontaneously hypertensive rat assessed as drop in mean systolic blood pressure at 10 mg/kg, po after 4 hrs by tail cuff method relative to vehicle-treated control; type: functional; outline: as §2
Rattus norvegicus [9] = assay: Antihypertensive activity in spontaneously hypertensive rat assessed as mean heart rate at 3 mg/kg, po followed by second dosing at 24 hrs measured after 28 hrs by tail cuff method relative to vehicle-treated control; type: functional; outline: as §1
Rattus norvegicus [10] = assay: Antihypertensive activity in spontaneously hypertensive rat assessed as mean heart rate at 100 mg/kg, po followed by second dosing at 24 hrs measured after 48 hrs by tail cuff method relative to vehicle-treated control; type: functional; outline: as §1
Rattus norvegicus [11] = assay: Antihypertensive activity in spontaneously hypertensive rat assessed as drop in mean systolic blood pressure at 100 mg/kg, po after 24 hrs by tail cuff method relative to vehicle-treated control; type: functional, Artery
Rattus norvegicus [12] = assay: Antihypertensive activity in spontaneously hypertensive rat assessed as drop in mean systolic blood pressure at 10 mg/kg, po after 24 hrs by tail cuff method relative to vehicle-treated control; type: functional; outline: as §2
Rattus norvegicus [13] = assay: Antihypertensive activity in spontaneously hypertensive rat assessed as drop in mean systolic blood pressure at 30 mg/kg, po after 24 hrs by tail cuff method relative to vehicle-treated control; type: functional, Artery; outline: as §2
Rattus norvegicus [14] = assay: Antihypertensive activity in spontaneously hypertensive rat assessed as mean heart rate at 30 mg/kg, po after 4 hrs by tail cuff method relative to vehicle-treated control; type: functional; outline: as §1
Rattus norvegicus [15] = assay: Antihypertensive activity in spontaneously hypertensive rat assessed as mean heart rate at 100 mg/kg, po followed by second dosing at 24 hrs measured after 28 hrs by tail cuff method relative to vehicle-treated control; type: functional; outline: as §1
Rattus norvegicus [16] = assay: Antihypertensive activity in spontaneously hypertensive rat assessed as mean heart rate at 10 mg/kg, po followed by second dosing at 24 hrs measured after 28 hrs by tail cuff method relative to vehicle-treated control; type: functional; outline: as §1
Rattus norvegicus [17] = assay: Antihypertensive activity in spontaneously hypertensive rat assessed as mean heart rate at 30 mg/kg, po after 24 hrs by tail cuff method relative to vehicle-treated control; type: functional; outline: as §1
Rattus norvegicus [18] = assay: Antihypertensive activity in spontaneously hypertensive rat assessed as mean heart rate at 30 mg/kg, po followed by second dosing at 24 hrs measured after 48 hrs by tail cuff method relative to vehicle-treated control; type: functional; outline: as §1
Rattus norvegicus [19] = assay: Antihypertensive activity in spontaneously hypertensive rat assessed as drop in mean systolic blood pressure at 100 mg/kg, po followed by second dosing at 24 hrs measured after 48 hrs by tail cuff method relative to vehicle-treated control; type: functional, Artery
Rattus norvegicus [20] = assay: Antihypertensive activity in spontaneously hypertensive rat assessed as drop in mean systolic blood pressure at 100 mg/kg, po after 4 hrs by tail cuff method relative to vehicle-treated control; type: functional, Artery
Rattus norvegicus [21] = assay: Antihypertensive activity in spontaneously hypertensive rat assessed as mean heart rate at 100 mg/kg, po after 24 hrs by tail cuff method relative to vehicle-treated control; type: functional; outline: as §1
Rattus norvegicus [22] = assay: Antihypertensive activity in spontaneously hypertensive rat assessed as mean heart rate at 10 mg/kg, po after 24 hrs by tail cuff method relative to vehicle-treated control; type: functional; outline: as §1
Rattus norvegicus [23] = assay: Antihypertensive activity in spontaneously hypertensive rat assessed as drop in mean systolic blood pressure at 10 mg/kg, po followed by second dosing at 24 hrs measured after 28 hrs by tail cuff method relative to vehicle-treated control; type: functional; outline: as §2
Rattus norvegicus [24] = assay: Antihypertensive activity in spontaneously hypertensive rat assessed as mean heart rate at 3 mg/kg, po followed by second dosing at 24 hrs measured after 48 hrs by tail cuff method relative to vehicle-treated control; type: functional; outline: as §1
Rattus norvegicus [25] = assay: Antihypertensive activity in spontaneously hypertensive rat assessed as mean heart rate at 10 mg/kg, po after 4 hrs by tail cuff method relative to vehicle-treated control; type: functional; outline: as §1
[26] = Toxicity in ip dosed CF-1 mouse after 48 hrs; conditions: in vivo
Rattus norvegicus [27] = assay: Antihypertensive activity in spontaneously hypertensive rat assessed as drop in mean systolic blood pressure at 10 mg/kg, po followed by second dosing at 24 hrs measured after 48 hrs by tail cuff method relative to vehicle-treated control; type: functional; outline: as §2
Rattus norvegicus [28] = assay: Antihypertensive activity in spontaneously hypertensive rat assessed as mean heart rate at 3 mg/kg, po after 4 hrs by tail cuff method relative to vehicle-treated control; type: functional; outline: as §1
Rattus norvegicus [29] = assay: Antihypertensive activity in spontaneously hypertensive rat assessed as drop in mean systolic blood pressure at 30 mg/kg, po followed by second dosing at 24 hrs measured after 48 hrs by tail cuff method relative to vehicle-treated control; type: functional, Artery; outline: as §2
Rattus norvegicus [30] = assay: Antihypertensive activity in spontaneously hypertensive rat assessed as drop in mean systolic blood pressure at 50 mg/kg, po after 4 hrs by tail cuff method relative to vehicle-treated control; type: functional, Artery
Outline: (§3)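 Spontaneously hypertensive rats aged 12–16 weeks with systolic BP of 170 mmHg or greater, in groups of five. Dosed po as a solution or suspension in 0.25% methylcellulose at 5 mL/kg, with a second dose right after the 24-h reading. Tail-cuff systolic BP (capacitance transducer) was read predose as control, then at 4, 24, 28 and 48 h. Mean drop from predose; Student's t test, p < 0.05.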

Rattus norvegicus [31] = assay: Antihypertensive activity in spontaneously hypertensive rat assessed as drop in mean systolic blood pressure at 50 mg/kg, po followed by second dosing at 24 hrs measured after 28 hrs by tail cuff method relative to vehicle-treated control; type: functional, Artery; outline: as §3
Rattus norvegicus [32] = assay: Antihypertensive activity in spontaneously hypertensive rat assessed as drop in mean systolic blood pressure at 50 mg/kg, po followed by second dosing at 24 hrs measured after 48 hrs by tail cuff method relative to vehicle-treated control; type: functional, Artery; outline: as §3
Rattus norvegicus [33] = assay: Antihypertensive activity in spontaneously hypertensive rat assessed as drop in mean systolic blood pressure at 50 mg/kg, po after 24 hrs by tail cuff method relative to vehicle-treated control; type: functional, Artery; outline: as §3

Compound: Cl.O.O=C(NNc1nncc(-c2ccccc2)n1)C12CC3CC(CC(C3)C1)C2
- Activity (Rattus norvegicus [1]): 380 bpm
- Activity (Rattus norvegicus [2]): 420 bpm
- Activity (Rattus norvegicus [3]): 18 mmHg
- Activity (Rattus norvegicus [4]): 46 mmHg
- Activity (Rattus norvegicus [5]): 20 mmHg
- Activity (Rattus norvegicus [6]): 446 bpm
- Activity (Rattus norvegicus [7]): 422 bpm
- Activity (Rattus norvegicus [8]; Artery): inactive
- Activity (Rattus norvegicus [9]): 418 bpm
- Activity (Rattus norvegicus [10]): 458 bpm
- Activity (Rattus norvegicus [11]): 70 mmHg
- Activity (Rattus norvegicus [12]; Artery): inactive
- Activity (Rattus norvegicus [13]): 12 mmHg
- Activity (Rattus norvegicus [14]): 410 bpm
- Activity (Rattus norvegicus [15]): 442 bpm
- Activity (Rattus norvegicus [16]): 428 bpm
- Activity (Rattus norvegicus [17]): 412 bpm
- Activity (Rattus norvegicus [18]): 392 bpm
- Activity (Rattus norvegicus [19]): 35 mmHg
- Activity (Rattus norvegicus [20]): 42 mmHg
- Activity (Rattus norvegicus [21]): 428 bpm
- Activity (Rattus norvegicus [22]): 446 bpm
- Activity (Rattus norvegicus [23]; Artery): inactive
- Activity (Rattus norvegicus [24]): 426 bpm
- Activity (Rattus norvegicus [25]): 468 bpm
- LD50 at 48 h [26]: > 300 mg/kg
- Activity (Rattus norvegicus [27]; Artery): inactive
- Activity (Rattus norvegicus [28]): 445 bpm
- Activity (Rattus norvegicus [29]): 11 mmHg

Compound: NNc1nncc(-c2ccccc2)n1
- Activity (Rattus norvegicus [30]): 30 mmHg
- Activity (Rattus norvegicus [31]): 58 mmHg
- Activity (Rattus norvegicus [32]): 60 mmHg
- Activity (Rattus norvegicus [33]): 43 mmHg
- LD50 at 48 h [26]: 56 mg/kg

Compound: O=C(NNc1nncc(-c2ccc(Cl)c(Cl)c2)n1)C(F)(F)F
- Activity (Rattus norvegicus [1]): 435 bpm
- Activity (Rattus norvegicus [2]): 424 bpm
- Activity (Rattus norvegicus [3]): 18 mmHg
- Activity (Rattus norvegicus [4]): 35 mmHg
- Activity (Rattus norvegicus [5]): 18 mmHg
- Activity (Rattus norvegicus [6]): 472 bpm
- Activity (Rattus norvegicus [7]): 400 bpm
- Activity (Rattus norvegicus [8]): 16 mmHg
- Activity (Rattus norvegicus [9]): 428 bpm
- Activity (Rattus norvegicus [10]): 438 bpm
- Activity (Rattus norvegicus [11]): 29 mmHg
- Activity (Rattus norvegicus [12]): 12 mmHg
- Activity (Rattus norvegicus [13]): 18 mmHg
- Activity (Rattus norvegicus [14]): 444 bpm
- Activity (Rattus norvegicus [15]): 438 bpm
- Activity (Rattus norvegicus [16]): 448 bpm
- Activity (Rattus norvegicus [17]): 438 bpm
- Activity (Rattus norvegicus [18]): 426 bpm
- Activity (Rattus norvegicus [19]): 25 mmHg
- Activity (Rattus norvegicus [20]): 30 mmHg
- Activity (Rattus norvegicus [21]): 462 bpm
- Activity (Rattus norvegicus [22]): 438 bpm
- Activity (Rattus norvegicus [23]): 17 mmHg
- Activity (Rattus norvegicus [24]): 424 bpm
- Activity (Rattus norvegicus [25]): 412 bpm
- LD50 at 48 h [26]: > 300 mg/kg
- Activity (Rattus norvegicus [27]): 15 mmHg
- Activity (Rattus norvegicus [28]): 430 bpm
- Activity (Rattus norvegicus [29]): 16 mmHg

Compound: NNc1nncc2ccccc12 [HYDRALAZINE]
- Activity (Rattus norvegicus [1]): 496 bpm
- Activity (Rattus norvegicus [2]): 392 bpm
- Activity (Rattus norvegicus [3]): 47 mmHg
- Activity (Rattus norvegicus [5]): 88 mmHg
- Activity (Rattus norvegicus [7]): 448 bpm
- Activity (Rattus norvegicus [8]): 60 mmHg
- Activity (Rattus norvegicus [9]): 444 bpm
- Activity (Rattus norvegicus [12]): 38 mmHg
- Activity (Rattus norvegicus [13]): 60 mmHg
- Activity (Rattus norvegicus [14]): 492 bpm
- Activity (Rattus norvegicus [16]): 428 bpm
- Activity (Rattus norvegicus [17]): 480 bpm
- Activity (Rattus norvegicus [18]): 448 bpm
- Activity (Rattus norvegicus [22]): 468 bpm
- Activity (Rattus norvegicus [23]): 10 mmHg
- Activity (Rattus norvegicus [24]): 432 bpm
- Activity (Rattus norvegicus [25]): 504 bpm
- LD50 at 48 h [26]: 100 mg/kg
- Activity (Rattus norvegicus [27]): 10 mmHg
- Activity (Rattus norvegicus [28]): 448 bpm
- Activity (Rattus norvegicus [29]): 14 mmHg

Compound: CC(=O)NNc1nncc(-c2cccc(Cl)c2)n1
- Activity (Rattus norvegicus [1]): 460 bpm
- Activity (Rattus norvegicus [2]): 430 bpm
- Activity (Rattus norvegicus [3]): 19 mmHg
- Activity (Rattus norvegicus [4]): 50 mmHg
- Activity (Rattus norvegicus [5]): 16 mmHg
- Activity (Rattus norvegicus [6]): 478 bpm
- Activity (Rattus norvegicus [7]): 448 bpm
- Activity (Rattus norvegicus [8]; Artery): inactive
- Activity (Rattus norvegicus [9]): 436 bpm
- Activity (Rattus norvegicus [10]): 490 bpm
- Activity (Rattus norvegicus [11]): 23 mmHg
- Activity (Rattus norvegicus [12]; Artery): inactive
- Activity (Rattus norvegicus [13]): 14 mmHg
- Activity (Rattus norvegicus [14]): 400 bpm
- Activity (Rattus norvegicus [15]): 482 bpm
- Activity (Rattus norvegicus [16]): 448 bpm
- Activity (Rattus norvegicus [17]): 438 bpm
- Activity (Rattus norvegicus [18]): 462 bpm
- Activity (Rattus norvegicus [19]): 55 mmHg
- Activity (Rattus norvegicus [20]): 20 mmHg
- Activity (Rattus norvegicus [21]): 482 bpm
- Activity (Rattus norvegicus [22]): 460 bpm
- Activity (Rattus norvegicus [23]; Artery): inactive
- Activity (Rattus norvegicus [24]): 442 bpm
- Activity (Rattus norvegicus [25]): 458 bpm
- LD50 at 48 h [26]: > 300 mg/kg
- Activity (Rattus norvegicus [27]; Artery): inactive
- Activity (Rattus norvegicus [28]): 422 bpm
- Activity (Rattus norvegicus [29]): 19 mmHg

Compound: Br.NCC(=O)NNc1nncc(-c2ccccc2)n1.O
- Activity (Rattus norvegicus [30]): 41 mmHg
- Activity (Rattus norvegicus [31]): 105 mmHg
- Activity (Rattus norvegicus [32]): 91 mmHg
- Activity (Rattus norvegicus [33]): 35 mmHg
- LD50 at 48 h [26]: 75 mg/kg
